The list is not random: actives were taken first. Their share in the collection is about 1.3%.
LYP act – increases human PTPN22 phosphatase activity | recombinant LYP, DiFMUP fluorescence; 0 = plate median, 100 = signal doubled | AID 697 | actives 0.11% (n = 96,000) | activation, % at 2 µM | Q9Y2R2;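 active means activation at 2 µM above a set limit, the mean plus 5 SD, cut at about 37% in these data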
Target sequence (Q9Y2R2 whole entry, looked up): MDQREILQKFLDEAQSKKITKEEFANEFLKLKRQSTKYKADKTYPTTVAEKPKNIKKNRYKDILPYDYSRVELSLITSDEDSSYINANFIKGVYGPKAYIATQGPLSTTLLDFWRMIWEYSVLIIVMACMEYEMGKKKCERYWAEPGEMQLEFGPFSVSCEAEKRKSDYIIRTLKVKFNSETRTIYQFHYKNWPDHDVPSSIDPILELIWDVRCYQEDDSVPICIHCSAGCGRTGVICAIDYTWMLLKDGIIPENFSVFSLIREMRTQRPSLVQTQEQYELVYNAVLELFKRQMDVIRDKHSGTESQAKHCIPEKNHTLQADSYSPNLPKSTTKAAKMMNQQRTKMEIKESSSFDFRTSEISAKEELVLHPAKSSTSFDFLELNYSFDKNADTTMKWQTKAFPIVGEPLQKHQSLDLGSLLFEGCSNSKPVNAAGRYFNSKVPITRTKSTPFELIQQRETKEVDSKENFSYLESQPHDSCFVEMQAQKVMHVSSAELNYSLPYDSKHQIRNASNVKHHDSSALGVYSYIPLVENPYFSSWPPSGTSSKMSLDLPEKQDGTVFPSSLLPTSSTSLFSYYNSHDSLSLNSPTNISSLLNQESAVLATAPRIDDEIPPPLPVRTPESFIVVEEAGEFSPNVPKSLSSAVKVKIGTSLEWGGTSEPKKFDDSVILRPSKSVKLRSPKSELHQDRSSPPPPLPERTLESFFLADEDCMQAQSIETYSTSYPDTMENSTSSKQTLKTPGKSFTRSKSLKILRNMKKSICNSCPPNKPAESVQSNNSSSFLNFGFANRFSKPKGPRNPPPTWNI
LYP inh 2 – inhibitors of human LYP (PTPN22) phosphatase | Q9Y2R2 | inhibition, % at 2 µM | recombinant LYP catalytic domain, DiFMUP fluorescence | actives 0.21% (n = 96,000);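 active means inhibition at 2 µM at or above a set limit, the screen mean plus 3 SD, cut at about 24% in these data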;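 further: 0% = DMSO with enzyme and 100% = enzyme fully blocked by orthovanadate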
HIV Rev-RRE inh – inhibitors of HIV-1 Rev-RRE RNA interaction | P05866 | Rev peptide-RRE RNA binding, FRET | inhibition, % at 8 µM | actives 0.79% (n = 97,000) | AID 704;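 active means inhibition above the screen-wide mean plus 3 SD, cut at about 35% in these data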;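 further: 0% = median DMSO wells and 100% = median Neomycin B control wells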
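System: Cy5-labelled duplex RRE RNA binding fluorescein-labelled HIV Rev peptide; Signal: fluorescein-to-Cy5 FRET, 480 nm excitation; Also added: labelled Rev peptide; Compound: one concentration, 8 µM nominal; Buffer or medium: HEPES pH 7.5 salt buffer with EDTA; Read-out: % inhibition of FRET ratio versus controls; Schedule: 5 min preincubation and 15 min binding, 25 °C.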
EphB4 ephrin blk – blocks human EphB4 binding to ephrin-B2. P54760. EphB4 LBD / TNYL-RAW-Alexa532 peptide, fluorescence polarization. inhibition, % at 7 µM. actives 0.15% (n = 97,000);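 active means inhibition above the screen-wide mean inhibition plus 3 SD, cut at about 15% in these data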;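 further: 0% = DMSO wells and 100% = excess unlabeled TNYL-RAW peptide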
Starred values were filed as active, the others as inactive; [ ] = remark or other dose.

SMILES	LYP act	LYP inh 2	HIV Rev-RRE inh	EphB4 ephrin blk
CCCOc1c(Cl)cc(C(=O)Nc2ccc3c(c2)OCO3)cc1OCC	-1.3	-2.9	12.1	-0.5
N#C/C(=C/c1ccc(N2CCCCCC2)o1)c1ccc(Cl)cc1	-7.3	10.4	96.6*[fluorescence artefact?]	-2.2
O=C(CCC(=O)OC(C(=O)c1ccccc1)c1ccccc1)Nc1ccccc1 (configuration not stated)	-27.6	24.5*	4.4	-2.4
CCOc1ccc(S(=O)(=O)N2CCN(C(=O)c3cccn3C)CC2)cc1	19.9	-23.4	6.6	8.1
Cc1nc(NC2=NCN(CC3CCCO3)CN2)nc2ccccc12 (configuration not stated)	-0.9	3.7	8.4	-5.6
CC[n+]1c(/C=C/Nc2ccccc2)oc2ccccc21	3.7	1.5	52.0*	-11.3
Cc1[nH]c2ccccc2c1/C=N/Nc1ccc([N+](=O)[O-])cc1S(=O)(=O)Nc1ccc(Cl)cc1	0.0	-1.4	40.5*	-7.5
Cc1cc(SCC(=O)c2cc3ccccc3o2)nc2ccccc12	-14.1	15.5	45.9*	-1.8
Nc1c(N2CCOCC2)cc(Cl)c2nonc12	4.2	-4.8	-1.0	-3.8
CCOc1cc(/C=C(/C#N)C(=O)Nc2ccc(O)cc2)cc(Br)c1O	-13.4	17.3	117.4*[fluorescence artefact?]	-2.8
CCCc1nnc(SCc2ccc(C(=O)OC)o2)n1N	-14.3	13.2	9.9	39.2*[fluorescence artefact?]
CCCC(=O)Nc1cc(Cl)ccc1N1CCN(C(=O)CC)CC1	5.4	-3.6	-0.5	-0.3
CC(=Nc1cccc(C)c1)c1sc2ccccc2c1O	10.1	-6.3	25.1	-7.0
Cc1c(C(=O)Nc2nccs2)sc2nc(-c3cccs3)cc(C(F)(F)F)c12	5.3	-3.5	-1.6	-6.0
Cc1cc(SCC(=O)c2ccc3c(c2)OCO3)nc2ccccc12	4.3	-1.8	13.4	-0.9
Cc1ccc(S(=O)(=O)N2CCCN(c3nc4cc(C)ccc4cc3C#N)CC2)cc1	-1.9	2.3	36.9*	5.8
Cn1cc(SCC(=O)Nc2nc3ccccc3s2)c2ccccc21	1.2	-5.5	5.9	-4.6
O=[N+]([O-])c1ccccc1N/N=C/c1c[nH]c2ccccc12	-12.6	16.1	3.1	-1.2
O=C1NC(=S)N/C1=C\c1cccc([N+](=O)[O-])c1	-0.2	1.8	1.0	-4.6
CCOC(=O)c1c(NC(=O)CN2CCCCC2)sc2c1CCN(C(=O)OCC)C2	-0.5	-3.0	6.7	4.2
COc1ccc(C2C(C#N)=C(N)N(c3sc4c(c3C#N)CCCC4)C3=C2C(=O)CC(C)(C)C3)cc1OC (configuration not stated)	-26.6	26.5*	4.7	3.4
COc1ccc(S(=O)(=O)C(C#N)c2nc3ccccc3nc2N2CCCC(C)C2)cc1 (configuration not stated)	-5.7	1.7	38.1*	-0.2
Cn1cnnc1SCNC(=O)C(F)(F)F	12.1	-11.5	5.0	-1.8
CCOC(=O)c1c(NC(=S)Nc2ccccc2)sc2c1CCN(CCc1ccccc1)C2	-7.6	9.5	124.0*[fluorescence artefact?]	-2.4
CCCN1CCCc2cc(CN)ccc21	-2.6	0.6	46.3*	5.6
SMILES	LYP act	LYP inh 2	HIV Rev-RRE inh	EphB4 ephrin blk
Nc1c(N2CCCC2)cc(Cl)c2nonc12	-3.0	3.5	40.5*	-0.5
O=C(O)c1cc(S(=O)(=O)NCc2ccco2)c(Cl)cc1Cl	-1.7	1.8	10.2	1.8
CCn1c(C)c(C(C)=O)c(N2CCN(c3ccccc3)CC2)nc1=S	-2.3	3.3	42.3*	-3.1
O=C1C2C(C(=O)N1Cc1ccco1)C1C=CC2C12CC2 (configuration not stated)	5.0	-8.2	4.8	5.4
CCSc1ncc(Cl)c(C(=O)Nc2sc3c(c2C(=O)NCc2cccnc2)CCCC3)n1	-16.5	18.9	8.1	4.3
CCOC(=O)C1=C(CSc2nc(CC)c(C)cc2C#N)OC(N)=C(C#N)C1c1ccc(OC)cc1 (configuration not stated)	-2.2	2.9	23.9	5.9
Cc1c(C(=O)OCCN2CCCCC2)oc2ccccc12	-6.7	4.2	-2.6	-0.2
CCOC(=O)c1cn(-c2ccc(F)c(F)c2F)c2c(F)c(F)c(F)cc2c1=O	5.5	-2.4	5.2	1.3
Cc1cccc(CN2C(=O)N/C(=C/c3ccc(C)s3)C2=O)c1	-5.5	7.0	57.7*	6.5
CCN(CC(=O)Nc1cc(C)nn1-c1nc(C)cc(C)n1)Cc1ccccc1	-5.9	2.1	9.6	4.2
O=C(NCc1ccco1)C1CCCN(S(=O)(=O)c2cccc3cccnc23)C1 (configuration not stated)	-1.6	-1.3	3.4	0.7
O=C(CSc1nc2cc(Cl)ccc2s1)c1cc2ccccc2o1	-3.6	6.3	68.3*	-4.0
CCc1nnc(SCc2ccc(C(=O)OC)o2)n1N	-4.6	4.3	2.8	5.7
COc1ccc(C(c2nnnn2Cc2cccs2)N2CCN(c3ccc(F)cc3)CC2)cc1OC (configuration not stated)	0.0	-1.5	5.5	2.2
COc1ccc(NS(=O)(=O)c2cc([N+](=O)[O-])ccc2N/N=C\c2c(C)[nH]c3ccccc23)cc1	6.5	-9.3	44.2*	-5.4
c1coc(CNc2c3c(nc4ccccc24)CCC3)c1	-11.0	10.4	36.2*	6.2
N#CC1(C#N)CC(C=O)=C(N)C1(C#N)CC(=O)c1ccc(F)cc1 (configuration not stated)	-14.7	17.9	84.0*[fluorescence artefact?]	-4.4
COc1ccc(NC(=O)CSc2nc(C)cc(C(F)(F)F)n2)cc1	3.3	-5.1	-2.8	-3.2
Cc1ccc2nc(NC(=S)NC(=O)c3cccs3)sc2c1	-27.9	29.5*	3.1	7.2
CN1CCc2nc(NC(=O)c3cccc(OC(F)F)c3)sc2C1	-1.6	3.9	64.7*	4.2
COc1ccc(C(=O)Cn2c3ccccc3n3nc(CCC(=O)O)c(=O)nc23)cc1OC	2.8	-2.9	-2.2	-2.8
CC(=O)c1sc2nc(-c3cccs3)cc(C(F)(F)F)c2c1N	11.3	-14.1	106.9*[fluorescence artefact?]	-1.7
CS(=O)(=O)c1sc2nc(-c3cccs3)cc(-c3ccccc3)c2c1N	-5.0	2.7	36.0*	-3.0
Cc1cc(NC(=O)COC(=O)c2cc(S(=O)(=O)N3CCOCC3)ccc2N2CCCCC2)no1	9.0	-5.4	0.6	-1.5
O=C(CSc1nnc(-c2ccc(S(=O)(=O)N3CCCC3)cc2)o1)NCc1ccco1	0.3	-2.4	2.2	1.4
O=C1NCCCC2c3c(cc(Br)c(O)c3Br)OC12N1CCCCC1 (configuration not stated)	28.3	-26.9	-0.7	0.6
N#CC1=C(N)SC(N)=C(C#N)C1CCC1CCCCC1	4.1	-7.7	67.6*	-1.8
CCOC(=O)c1c(-c2ccccc2)oc2cc(CN(C)C)c(O)c(CN(C)C)c12	10.3	-9.6	57.7*	5.8
CCN(CC)S(=O)(=O)c1cccc(C(=O)N[C@H](C(=O)NCc2ccc(Cl)cc2)C(C)C)c1	-6.2	4.6	13.1	4.5
CCN(CC)CCOC(=O)C1c2ccccc2Oc2ccccc21	-0.9	-1.9	4.7	8.2
